Test results: ChEMBL document CHEMBL2057169, “Discovery of novel tricyclic compounds as squalene synthase inhibitors” (Bioorg Med Chem, 2012)

How the values were obtained:
Squalene synthase = target: T1, Squalene synthase (Rattus norvegicus, UniProt Q02769); test: Inhibition of squalene synthase in rat hepatic cells; assay type: cell-based
T1 sequence (Q02769 whole entry): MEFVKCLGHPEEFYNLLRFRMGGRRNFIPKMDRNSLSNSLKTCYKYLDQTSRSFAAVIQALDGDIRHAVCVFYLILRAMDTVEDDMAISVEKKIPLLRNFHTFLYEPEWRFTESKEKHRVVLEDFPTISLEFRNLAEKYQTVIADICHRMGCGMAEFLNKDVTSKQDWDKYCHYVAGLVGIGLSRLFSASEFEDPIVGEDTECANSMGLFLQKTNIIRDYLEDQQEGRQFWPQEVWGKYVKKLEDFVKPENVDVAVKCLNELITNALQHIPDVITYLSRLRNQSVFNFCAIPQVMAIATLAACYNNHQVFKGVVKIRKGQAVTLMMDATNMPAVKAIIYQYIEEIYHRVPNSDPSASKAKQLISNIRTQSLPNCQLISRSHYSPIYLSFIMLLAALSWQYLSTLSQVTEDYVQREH

marmosets [1] = test: Lipid lowering effect in marmosets assessed as reduction in plasma triglyceride level at 100 mg/kg, po administered once daily for 7 days; assay type: functional; settings: Callitrichinae sp., in Callithrix jacchus, 168 h
How it was run: (§1)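 Common marmosets, n = 8 per group, matched for body weight and plasma lipids. They were dosed orally at 100 mg/kg in 0.5% methylcellulose (5 ml/kg) once daily for 7 days. Nonfasted blood was drawn before dosing and the morning after the last dose. HDL was precipitated, then its cholesterol assayed enzymatically; non-HDL = total minus HDL cholesterol. Change was expressed relative to pre-values.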

marmosets [2] = test: Lipid lowering effect in marmosets assessed as reduction in plasma total cholesterol level at 100 mg/kg, po administered once daily for 7 days; assay type: functional; settings: Callitrichinae sp., in Callithrix jacchus, 168 h; how it was run: as §1
marmosets [3] = test: Lipid lowering effect in marmosets assessed as reduction in plasma HDL-cholesterol level at 100 mg/kg, po administered once daily for 7 days; assay type: functional; settings: Callitrichinae sp., in Callithrix jacchus, 168 h; how it was run: as §1
Hepatocyte = test: Inhibition of cholesterol synthesis in rat hepatocytes assessed as formation of cholesterol using [14C]mevalonolactone as substrate after 1 hr by radioactivity assay; assay type: functional, cell-based
How it was run: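 Rat hepatocytes isolated by two-step portal-vein perfusion (EGTA buffer, then 0.05% collagenase). Cells were kept if viability was over 80% by trypan blue and seeded at 10^6 cells/well in DMEM with 10% LPDS. Next day they got 5% LPDS medium with inhibitor at 0–3000 nM for 1 h at 37 °C, then [14C]mevalonolactone for 1 h. Lysates were saponified, [14C]cholesterol corrected by [3H]cholesterol recovery and BCA protein, and % inhibition taken versus 0 nM wells. Triplicate wells; three experiments.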

marmosets [4] = test: Lipid lowering effect in marmosets assessed as reduction in plasma non HDL-cholesterol level at 100 mg/kg, po administered once daily for 7 days; assay type: functional; settings: Callitrichinae sp., in Callithrix jacchus, 168 h; how it was run: as §1
Rattus norvegicus = test: Inhibition of cholesterol synthesis in Wistar rat liver assessed as reduction of [14C]-cholesterol level at 3 mg/kg, po administered as single dose measured after 1 hr by liquid scintillation counting; assay type: functional
How it was run: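 Male Wistar rats, 6 weeks old, n = 4-6, dosed orally at 3 mg/kg in 0.5% methylcellulose, with equimolar NaOH or NaHCO3 added; vehicle-only controls. At 1 h, [14C]mevalonic acid (5 µCi/5 ml/kg) was given ip, and rats were killed 1 h later.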

Row | IC50 (Squalene synthase) [nM] | Compound | inhibition in vivo at 100 mg/kg (marmosets [1]) [%] | inhibition in vivo at 100 mg/kg (marmosets [2]) [%] | inhibition in vivo at 100 mg/kg (marmosets [3]) [%] | IC50 (Hepatocyte) [nM] | inhibition in vivo at 100 mg/kg (marmosets [4]) [%] | inhibition in vivo at 3 mg/kg (Rattus norvegicus) [%]
1 | > 600 | COc1cccc([C@@H]2O[C@@H](CC(=O)N3CCC(CC(=O)O)CC3)c3cccn3-c3ccc(Cl)cc32)c1OC |  |  |  |  |  | 
2 | 3.4 | COc1cccc([C@H]2O[C@H](CC(=O)N3CCC(C(=O)O)CC3)c3cccn3-c3ccc(Cl)cc32)c1OC |  |  |  | 170 |  | 
3 | 2.3 | COc1cccc([C@H]2O[C@H](CC(=O)N3CCC[C@H](C(=O)O)C3)c3cccn3-c3ccc(Cl)cc32)c1OC |  |  |  | 60 |  | 
4 | 4.3 | COc1cccc([C@H]2O[C@H](CC(=O)N3CCN(CC(=O)O)CC3)c3cccn3-c3ccc(Cl)cc32)c1OC |  |  |  | 150 |  | 
5 | 2.3 | COc1cccc([C@H]2O[C@H](CC(=O)NCC(=O)O)c3cccn3-c3ccc(Cl)cc32)c1OC |  |  |  | 94 |  | 
6 | 2.9 | COc1cccc([C@H]2O[C@H](CC(=O)NCCC(=O)O)c3cccn3-c3ccc(Cl)cc32)c1OC |  |  |  | 160 |  | 
7 | 3.1 | COc1cccc([C@H]2O[C@H](CCC(=O)O)c3cccn3-c3ccc(Cl)cc32)c1OC |  |  |  | > 1000 |  | 
8 | 2.4 | COc1cccc([C@H]2O[C@H](CCC(=O)N3CCC(CC(=O)O)CC3)c3cccn3-c3ccc(Cl)cc32)c1OC |  |  |  | 93 |  | 35
9 | 1.4 | COc1cccc([C@H]2O[C@H](CCC(=O)N3CCC[C@H](C(=O)O)C3)c3cccn3-c3ccc(Cl)cc32)c1OC | 21 | 9 | -21 | 70 | 23 | 53
10 | 2.2 | COc1cccc([C@H]2O[C@H](CCC(=O)N3CC(C(=O)O)C3)c3cccn3-c3ccc(Cl)cc32)c1OC |  |  |  | 23 |  | 31
11 | 7 | COc1cccc([C@H]2O[C@H](CCC(=O)N3CC(CC(=O)O)C3)c3cccn3-c3ccc(Cl)cc32)c1OC |  |  |  | 36 |  | 41
12 | 0.8 | COc1cccc([C@H]2O[C@H](CCC(=O)N3CCC(OCC(=O)O)CC3)c3cccn3-c3ccc(Cl)cc32)c1OC |  |  |  | 7.2 |  | 18
13 | 1.4 | COc1cccc([C@H]2O[C@H](CCC(=O)N3CCC(OCCC(=O)O)CC3)c3cccn3-c3ccc(Cl)cc32)c1OC |  |  |  | 35 |  | 23
14 | 0.9 | COc1cccc([C@H]2O[C@H](CCC(=O)N3CCC(COCC(=O)O)CC3)c3cccn3-c3ccc(Cl)cc32)c1OC |  |  |  | 10 |  | 7
15 | 1.6 | COc1cccc([C@H]2O[C@H](CCC(=O)N3CCOC(C(=O)O)C3)c3cccn3-c3ccc(Cl)cc32)c1OC (stereo partly drawn) |  |  |  | 9.7 |  | 13
16 | 2.2 | COc1cccc([C@H]2O[C@H](CCC(=O)N3CCN(CC(=O)O)C(=O)C3)c3cccn3-c3ccc(Cl)cc32)c1OC |  |  |  | 11 |  | 1
17 | 0.59 | COc1cccc([C@H]2O[C@H](CCn3cc(C(=O)O)nn3)c3cccn3-c3ccc(Cl)cc32)c1OC |  |  |  | 25 |  | 44
18 | 2.1 | COc1cccc([C@H]2O[C@H](CCn3cc(C(=O)O)cn3)c3cccn3-c3ccc(Cl)cc32)c1OC |  |  |  | 54 |  | 56
19 | 0.89 | COc1cccc([C@H]2O[C@H](CCn3nnc(C(=O)O)n3)c3cccn3-c3ccc(Cl)cc32)c1OC |  |  |  | 18 |  | 38
20 | 220 | COC(=O)CC1OC(c2cccc(OC)c2OC)c2cc(Cl)ccc2-n2cccc21 (racemic) |  |  |  |  |  | 
21 | 3.3 | COc1cccc(C2OC(CC(=O)O)c3cccn3-c3ccc(Cl)cc32)c1OC (racemic) |  |  |  | 250 |  | 
22 | 2.7 | COc1cccc(C2OC(CC(=O)N3CCC(CC(=O)O)CC3)c3cccn3-c3ccc(Cl)cc32)c1OC (racemic) |  |  |  | 63 |  | 

More lines, now with the values behind:

Row | Compound | IC50 (Squalene synthase) [nM] | inhibition in vivo at 100 mg/kg (marmosets [1]) [%] | inhibition in vivo at 100 mg/kg (marmosets [2]) [%] | inhibition in vivo at 100 mg/kg (marmosets [3]) [%] | IC50 (Hepatocyte) [nM] | inhibition in vivo at 100 mg/kg (marmosets [4]) [%] | inhibition in vivo at 3 mg/kg (Rattus norvegicus) [%]
23 | O=C(O)CC1OC(c2cccc3ccccc23)c2cc(Cl)ccc2-n2cccc21 (stereo not drawn) | > 600 |  |  |  |  |  | 
24 | O=C(O)CC1OC(c2cccc(Cl)c2Cl)c2cc(Cl)ccc2-n2cccc21 (stereo not drawn) | 52 |  |  |  |  |  | 
25 | O=C(O)CC1OC(c2cccc3c2OCCO3)c2cc(Cl)ccc2-n2cccc21 (stereo not drawn) | 440 |  |  |  |  |  | 
26 | COc1cccc([C@H]2O[C@H](CC(=O)N3CCC(CC(=O)O)CC3)c3cccn3-c3ccc(Cl)cc32)c1OC |  | 28 | 4 | -11 | 49 | 9 | 
27 | COc1cccc([C@H]2O[C@H](CC(=O)Nc3cccc(C(=O)O)c3)c3cccn3-c3ccc(Cl)cc32)c1OC | 4 |  |  |  | 150 |  | 
28 | COc1cccc([C@H]2O[C@H](CCn3cc(CC(=O)O)nn3)c3cccn3-c3ccc(Cl)cc32)c1OC | 0.51 | 24 | 10 | -8 | 24 | 21 | 66
29 | COc1cccc([C@H]2O[C@H](CCn3nncc3CC(=O)O)c3cccn3-c3ccc(Cl)cc32)c1OC | 0.81 |  |  |  | 41 |  | 50
30 | COc1cccc([C@H]2O[C@H](CCn3cc(COCC(=O)O)nn3)c3cccn3-c3ccc(Cl)cc32)c1OC | 0.68 |  |  |  | 19 |  | 18
31 | COc1cccc([C@H]2O[C@H](CCn3cc(COC(C)(C)C(=O)O)nn3)c3cccn3-c3ccc(Cl)cc32)c1OC | 0.69 |  |  |  | 7.3 |  | 36
32 | CCC(CC)(OCc1cn(CC[C@H]2O[C@H](c3cccc(OC)c3OC)c3cc(Cl)ccc3-n3cccc32)nn1)C(=O)O | 1.7 |  |  |  | 14 |  | 45
33 | COc1cccc([C@H]2O[C@H](CCn3ccc(CC(=O)O)n3)c3cccn3-c3ccc(Cl)cc32)c1OC | 1.3 | 16 | 27 | -10 | 58 | 52 | 64
34 | COc1cccc([C@H]2O[C@H](CCn3nccc3CC(=O)O)c3cccn3-c3ccc(Cl)cc32)c1OC | 1.6 |  |  |  | 210 |  | 5
35 | COc1cccc([C@H]2O[C@H](CCn3cc(CC(=O)O)cn3)c3cccn3-c3ccc(Cl)cc32)c1OC | 3.1 |  |  |  | 62 |  | 34
36 | COc1cccc([C@H]2O[C@H](CCn3nnnc3CC(=O)O)c3cccn3-c3ccc(Cl)cc32)c1OC | 1.1 |  |  |  | 130 |  | 
37 | COc1cccc([C@H]2O[C@H](CCn3nnc(CCC(=O)O)n3)c3cccn3-c3ccc(Cl)cc32)c1OC | 0.85 |  |  |  | 70 |  | 64
38 | COc1cccc([C@H]2O[C@H](CCn3nnc(C(C)(C)C(=O)O)n3)c3cccn3-c3ccc(Cl)cc32)c1OC | 1.1 |  |  |  | 58 |  | 44
39 | COc1cccc([C@H]2O[C@H](CCn3nnc(C4(C(=O)O)CC4)n3)c3cccn3-c3ccc(Cl)cc32)c1OC | 1.7 |  |  |  | 52 |  | 53
40 | COc1cccc([C@H]2O[C@H](CCn3nnc(COC(C)(C)C(=O)O)n3)c3cccn3-c3ccc(Cl)cc32)c1OC | 2.5 |  |  |  | 10 |  | 51
41 | COc1cccc(C2OC(CC(=O)O)c3ccc(Cl)n3-c3ccc(Cl)cc32)c1OC (racemic) | 1.6 |  |  |  | 560 |  | 
42 | COc1cccc(C2OC(CC(=O)O)c3ccc(CN(C)C)n3-c3ccc(Cl)cc32)c1OC (racemic) | 540 |  |  |  |  |  | 
43 | COc1cccc(C2OC(CC(=O)O)c3ccc(CN4CCOCC4)n3-c3ccc(Cl)cc32)c1OC (racemic) | 7.6 |  |  |  | 160 |  | 
44 | COc1cccc([C@H]2O[C@H](CC(=O)N3CCC(CC(=O)O)CC3)C(=O)N(CC(C)(C)COC(C)=O)c3ccc(Cl)cc32)c1OC [LAPAQUISTAT ACETATE] |  | 25 | 23 | 14 |  | 29 | 
